High-throughput results from PubChem.
RGS4 inh – inhibitors of human RGS4; AID 463165; B-score at 10 µM; HEK293 M3R/RGS4 inducible, Fluo-4 calcium flux; stronger effect = higher value; triggered by carbachol at its EC20; hit rate 0.45% among 310,000;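 active = B-score, a plate-corrected calcium signal, over three deviations above library mean, with baseline fluorescence within five deviations of library mean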;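 note: RGS4 expression induced by doxycycline in cells with stable M3 receptor; B-score is computed from the integrated fluorescence ratio over baseline after carbachol; higher B-score means a larger calcium signal and so more RGS4 inhibition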
Target sequence (P49798 whole entry, looked up): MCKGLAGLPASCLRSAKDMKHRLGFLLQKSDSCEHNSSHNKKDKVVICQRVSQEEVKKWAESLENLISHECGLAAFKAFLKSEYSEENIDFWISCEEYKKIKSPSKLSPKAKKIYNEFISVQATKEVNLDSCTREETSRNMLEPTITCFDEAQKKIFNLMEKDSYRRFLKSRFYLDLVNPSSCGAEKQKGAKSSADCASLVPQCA
MrgX1 ag – activates human MrgX1 receptor signaling; MrgX1-HEK293 cells, Fluo-4 calcium fluorescence, agonist mode; stronger effect = higher value; AID 588627; B-score at 10 µM; hit rate 0.44% among 310,000;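 active = calcium response B-score plate-corrected fluorescence ratio at least 3 library SD, with starting fluorescence B-score inside 5 SD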
Target sequence (Q96LB2 whole entry, looked up): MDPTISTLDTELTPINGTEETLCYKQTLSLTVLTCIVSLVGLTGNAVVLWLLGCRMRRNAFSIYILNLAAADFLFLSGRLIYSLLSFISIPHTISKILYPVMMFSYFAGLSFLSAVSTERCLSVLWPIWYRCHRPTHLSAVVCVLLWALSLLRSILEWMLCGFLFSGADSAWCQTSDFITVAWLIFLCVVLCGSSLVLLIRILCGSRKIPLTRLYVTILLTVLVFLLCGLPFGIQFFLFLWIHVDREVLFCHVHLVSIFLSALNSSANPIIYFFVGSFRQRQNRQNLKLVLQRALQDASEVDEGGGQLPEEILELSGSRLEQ
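Material – MrgX1-expressing HEK293 cells · Input – 15,000 cells seeded per well · Dosing – compound as first of three additions · Times – overnight seeding, then 1 h dark dye loading · Measured by – kinetic Fluo-4 NW fluorescence of intracellular calcium · Read-out – B-scored fluorescence response ratio · Benchmarks – positive and negative control wells on each plate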
MrgX1 PAM – allosterically activates human MrgX1 receptor signaling | Q96LB2 | MrgX1-HEK293, Fluo-4 calcium flux, FDSS; stronger effect = higher value | B-score at 10 µM | hit rate 0.63% among 310,000;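 active = plate-corrected calcium response at least 3 library SD above typical, normal starting fluorescence, not activating the receptor alone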;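 note: compound read alongside a low EC10 to EC30 dose of BAM8-22 agonist; peak minus trough fluorescence over baseline measured at the second addition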
RGS4 pot – RGS4 potentiation or activation; HEK293 M3R/inducible RGS4, carbachol calcium flux Fluo4; stronger effect = lower value; B-score at 10 µM; hit rate 0.92% among 310,000; AID 463111;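 active = B-score of the integrated calcium signal more than 4 SD below the library mean, with starting fluorescence not abnormally high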;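 note: negative B-score means reduced calcium response which marks RGS4 activation or potentiation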
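Test system: HEK293 cells with stable M3R and inducible RGS4; also added: carbachol at ECmax as muscarinic agonist stimulus; schedule: dye loading 30 min 37 °C, buffer rest 30 min RT; technique: kinetic calcium fluorescence imaging with Fluo4-AM dye, 2 µM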
MrgX1 antag – human MrgX1 receptor antagonism, primary screen. Q96LB2. MRGX1-HEK293 calcium flux, Fluo-4, BAM8-22 antagonism; stronger effect = lower value. B-score at 10 µM. hit rate 1.3% among 310,000;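 active = calcium-response B-score plate-corrected more than 3 library SD below zero, starting fluorescence within 5 deviations, no agonist response on first addition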;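 note: peak minus trough fluorescence over baseline after final BAM8-22 challenge near maximal dose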
MrgX1 PAM conf – reconfirmed allosteric activator of human MrgX1 receptor; shares compounds with MrgX1 PAM; MrgX1-HEK293, Fluo-4 calcium fluorescence, FDSS; activation (ratio percentage), % at 10 µM; hit rate 13% among 1,200; AID 602413;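 active = ratio at least 3 SD above the weak peptide control, stable starting fluorescence, no direct agonism earlier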;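 note: compound followed by low BAM8-22 agonist challenge near EC20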
HEK293 Ca flux – activity in parental HEK293 cells lacking MrgX1; hit rate 2% among 4,000; shares compounds with MrgX1 antag; fluorescence ratio F(max-min)/F0 at 10 µM; Fluo-4 calcium fluorescence, FDSS;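 active = duplicate-averaged calcium fluorescence ratio at least three times the standard deviation of buffer wells, a nonspecific response in parental cells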
HEK293 Ca counter – counter-screen for MrgX1 allosteric activators: effect in parental HEK293 cells | shares compounds with MrgX1 antag | fluorescence ratio F(max-min)/F0 at 10 µM | parental HEK293 calcium flux, Fluo-4 fluorescence ratio; stronger effect = higher value | AID 624114 | hit rate 0.4% among 4,000;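 active = calcium fluorescence ratio, averaged over duplicates, at least 3 SD of the buffer-well ratio, meaning a nonspecific response in receptor-free cells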;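 note: untransfected parental HEK293 lacking MrgX1 used as counterscreen for MrgX1 allosteric activators; fluorescence change taken during the second addition on a kinetic imager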
HEK293 Ca cntr2 – activity in parental HEK293 cells lacking MrgX1 receptor; shares compounds with MrgX1 antag; Fluo-4 calcium fluorescence (FDSS); stronger effect = higher value; fluorescence ratio F(max-min)/F0 at 10 µM; hit rate 8.7% among 4,000; AID 624115;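 active = calcium fluorescence ratio at least three times the spread of buffer wells, meaning a non-specific response in parental cells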
* marks the source's active call; other numbers are inactive results; i = inactive; . = not tested or not shown. Only some compounds are listed: those with a hit (about 3.5% of all), similar ones and a draw of the others.

SMILES	RGS4 inh	MrgX1 ag	MrgX1 PAM	RGS4 pot	MrgX1 antag	MrgX1 PAM conf	HEK293 Ca flux	HEK293 Ca counter	HEK293 Ca cntr2
Cc1cc(OCc2cc(C(=O)N3CCCCCC3)no2)cc(C)c1Cl	i	i	i	i	i	.	.	.	.
CCC(Oc1ccc(C)c(C)c1)C(=O)N1CCCN(C)CC1 (centres undefined)	i	i	i	i	i	.	.	.	.
Cc1ccc(-c2csc(N=C(N)N)n2)cc1	i	i	6.98*	i	i	i	i	i	i
COCc1ccc(C(=O)N2CCCC(C(=O)c3cccc(C(F)(F)F)c3)C2)o1 (centres undefined)	i	i	32.2*	i	i	i	i	i	i
CC(C)=C1C(=O)NN(c2ccc(F)c(Cl)c2)C1=O	i	i	i	i	i	.	.	.	.
Cc1ccccc1N1CCN(C2CCCN(C(=O)CCn3cnnn3)C2)CC1 (centres undefined)	i	i	i	i	i	.	.	.	.
CCCCn1c(/N=C/c2ccc(N(C)C)cc2)nc2ccccc21	i	i	i	i	i	.	.	.	.
CC1=CC(C)C(/C=N/N=C(N)N)C(C)C1 (centres undefined)	i	i	24.2*	i	i	i	i	i	i
COc1ccc(-c2cc(C(=O)N3CCN(c4ncccn4)CC3)c3ccccc3n2)c(OC)c1	i	i	7.44*	i	i	i	i	i	71*
Cc1ccccc1CC1(CO)CCCN(C(=O)c2ccccc2N(C)C)C1 (centres undefined)	i	i	i	i	i	.	.	.	.
NNc1nc(-c2ccccc2Cl)nc2sc3c(c12)CCCC3	i	i	32.2*	i	i	i	i	i	i
O=C(CSc1ccccc1)Nc1ccccc1N1CCOCC1	i	i	8.55*	i	i	i	i	i	i
CC(C)S(=O)(=O)C1=NSC2=NC(=O)/C(=C\c3ccc(OC(=O)c4ccco4)cc3)C(=N)N21	i	i	34.6*	i	i	i	i	i	i
Oc1ccc(Oc2ncc(Cl)cc2Cl)cc1	i	i	8.84*	i	i	i	i	i	i
COc1ccccc1NC(=O)N1c2ccc(F)cc2CCC1C (centres undefined)	i	i	10.1*	i	i	i	i	i	i
O=C(COc1ccc2c(c1)OCO2)NC12CC3CC(CC(C3)C1)C2	i	i	10.6*	i	i	i	i	i	i
CCCCC1(C)NC(=O)c2c(C)sc(C(=O)OCC)c2N1 (centres undefined)	i	i	8.33*	i	i	i	i	i	i
O=C(Nc1ccc(Br)cc1)c1ccccc1Br	i	i	16.3*	i	i	i	i	i	i
O=C(NCC1CCN(Cc2ccc(F)cc2)CC1)Nc1cc(F)ccc1F	i	i	i	i	i	.	.	.	.
O=C(NCCc1ccccc1)C(=O)c1c(-c2ccccc2)[nH]c2ccccc12	i	i	11.4*	i	i	i	i	i	i
O=C(CNc1c(Br)cc(Br)cc1Br)NN=C1CCCCC1	i	i	i	i	i	.	.	.	.
CC(C)CC(CO)N1CCN(C(=O)c2ccc(Cl)c(Cl)c2)CCC1=O (centres undefined)	i	i	i	i	i	.	.	.	.
O=C(CN1CCc2ccccc2C1)NCC(=O)Nc1ccc(F)cc1	i	i	i	i	i	.	.	.	.
O=C(COC(=O)C1C2CC3OC(=O)C1C3C2)Nc1ccccc1 (centres undefined)	i	i	i	i	i	.	.	.	.
OC1(CC#CCN2CCCCC2)c2ccccc2-c2ccccc21	i	i	i	i	i	.	.	.	.
SMILES	RGS4 inh	MrgX1 ag	MrgX1 PAM	RGS4 pot	MrgX1 antag	MrgX1 PAM conf	HEK293 Ca flux	HEK293 Ca counter	HEK293 Ca cntr2
C=CCOC(=O)Cn1cnc2c(sc3nc(C)cc(C)c32)c1=O	i	i	i	i	i	.	.	.	.
CCn1nc(C)c(CCC(=O)O)c1C	i	i	10.1*	i	i	i	i	i	i
CCN(CC(=O)Nc1ccc(NC(C)=O)cc1)C(=O)CCCOc1ccc(C(C)(C)C)cc1	i	i	i	i	i	.	.	.	.
CC(=O)c1ccc(/C=C/c2nc3ccccc3n2C)o1	i	i	i	i	i	.	.	.	.
CCOC(=O)C(=O)Nc1nnc(CCc2ccccc2)s1	i	i	7.72*	i	i	i	i	i	i
CCCCOCCCN1CC(=O)N2C(C)c3[nH]c4ccccc4c3C[C@H]2C1=O (some centres undefined)	i	i	7.47*	i	i	i	i	i	i
COc1ccccc1CN(C)CC(=O)Nc1ccccc1-c1ccccc1	i	i	9.99*	i	i	i	i	i	i
O=C1/C(=C/c2ccncc2)SC(=S)N1Cc1ccccc1	i	i	i	i	i	.	.	.	.
Nn1c(SCC(=O)NC(=O)Nc2ccc3c(c2)OCCO3)nnc1C1CC1	i	i	i	i	i	.	.	.	.
COc1ccccc1-c1nc2ccccc2nc1-c1ccccc1	i	i	8.97*	i	i	i	i	51.3*	i
C#CCSc1nnc(-c2ccc(C)cc2)o1	i	i	i	i	i	.	.	.	.
COc1ccc(/C=C2/C(=N)N3C(=NC2=O)Sc2cc(S(C)(=O)=O)ccc23)cc1OC	i	i	37.1*	i	i	17.4%*	i	i	i
Cc1ccc(S(=O)(=O)N(CC(=O)N2CCOCC2)c2ccc(C(C)C)cc2)cc1	i	i	i	i	i	.	.	.	.
COc1ccc(-c2nsc3c(SCc4ccccc4)ncnc23)cc1	i	i	6.76*	i	i	i	i	i	i
CSc1ccc(S(=O)(=O)Nc2ccc(NC(C)=O)cc2)cc1	i	i	i	i	i	.	.	.	.
COc1ccc(-c2cc(C(F)(F)F)n3ncc(C(=O)N(C)Cc4ccccc4)c3n2)cc1	i	i	6.94*	i	i	i	i	i	i
